According to ChEMBL document CHEMBL4725426, “Targeted Detection of Cyclooxygenase-1 in Ovarian Cancer” (ACS Med Chem Lett, 2020):
pIC50: −log10 of the molar value. Active and inactive are the calls of the source. No cut-off for these calls is given here.

Key:
[1] = biological target: T1, Prostaglandin G/H synthase 1 (Ovis aries, UniProt P05979); test: Inhibition of ovine COX-1 assessed as [14C] arachidonic acid remaining using [14C] arachidonic acid as substrate preincubated for 20 mins followed by substrate addition measured after 30 sec by thin layer chromatography assay
T1 sequence (P05979 whole entry): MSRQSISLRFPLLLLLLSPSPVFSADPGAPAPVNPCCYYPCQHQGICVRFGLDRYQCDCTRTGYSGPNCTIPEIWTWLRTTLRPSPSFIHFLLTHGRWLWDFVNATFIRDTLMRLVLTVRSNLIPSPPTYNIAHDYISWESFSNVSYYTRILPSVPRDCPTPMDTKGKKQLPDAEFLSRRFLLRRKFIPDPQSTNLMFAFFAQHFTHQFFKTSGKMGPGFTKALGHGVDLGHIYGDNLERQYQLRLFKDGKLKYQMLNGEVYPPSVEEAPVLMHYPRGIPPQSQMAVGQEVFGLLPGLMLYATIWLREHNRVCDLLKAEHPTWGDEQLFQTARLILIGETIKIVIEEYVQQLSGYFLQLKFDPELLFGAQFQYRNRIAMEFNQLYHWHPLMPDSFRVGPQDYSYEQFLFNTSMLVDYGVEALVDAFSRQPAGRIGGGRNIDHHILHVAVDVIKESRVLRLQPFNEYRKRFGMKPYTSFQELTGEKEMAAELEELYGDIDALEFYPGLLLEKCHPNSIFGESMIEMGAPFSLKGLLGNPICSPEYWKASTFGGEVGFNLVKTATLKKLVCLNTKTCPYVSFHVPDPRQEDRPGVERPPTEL
Method in brief: (§1)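 Purified ovine COX-1 or murine COX-2 preincubated 20 min with vehicle or compound at various concentrations. [1-¹⁴C]arachidonic acid was then added and the reaction run a further 30 s. Conversion read by thin layer chromatography. IC50 derived.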

[2] = biological target: T2, Prostaglandin G/H synthase 2 (Mus musculus, UniProt Q05769); test: Inhibition of murine COX-2 assessed as [14C] arachidonic acid remaining using [14C] arachidonic acid as substrate preincubated for 20 mins followed by substrate addition measured after 30 sec by thin layer chromatography assay; method in brief: as §1
T2 sequence (Q05769 whole entry): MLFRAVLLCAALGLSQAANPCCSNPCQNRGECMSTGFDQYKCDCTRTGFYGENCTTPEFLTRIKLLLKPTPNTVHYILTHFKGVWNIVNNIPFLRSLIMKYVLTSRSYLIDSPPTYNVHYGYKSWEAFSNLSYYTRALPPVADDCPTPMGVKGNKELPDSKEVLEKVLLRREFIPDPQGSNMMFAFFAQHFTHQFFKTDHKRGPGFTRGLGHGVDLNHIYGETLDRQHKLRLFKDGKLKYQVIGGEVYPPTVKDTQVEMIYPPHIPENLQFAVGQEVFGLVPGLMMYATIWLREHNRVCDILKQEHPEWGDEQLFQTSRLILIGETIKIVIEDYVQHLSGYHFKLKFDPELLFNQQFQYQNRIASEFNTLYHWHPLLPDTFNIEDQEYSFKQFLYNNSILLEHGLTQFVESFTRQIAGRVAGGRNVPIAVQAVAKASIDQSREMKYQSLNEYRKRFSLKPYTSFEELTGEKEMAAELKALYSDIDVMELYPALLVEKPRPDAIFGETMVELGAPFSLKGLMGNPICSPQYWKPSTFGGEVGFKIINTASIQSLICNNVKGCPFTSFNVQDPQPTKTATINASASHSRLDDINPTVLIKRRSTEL

[3] = biological target: T3, Prostaglandin G/H synthase 1 (Homo sapiens, UniProt P23219); test: Inhibition of COX-1 in human OVCAR3 cells assessed as [14C] arachidonic acid remaining using [14C] arachidonic acid as substrate preincubated for 30 mins followed by substrate addition measured after 30 mins; type: cell-based, OVCAR-3
T3 sequence (P23219 whole entry): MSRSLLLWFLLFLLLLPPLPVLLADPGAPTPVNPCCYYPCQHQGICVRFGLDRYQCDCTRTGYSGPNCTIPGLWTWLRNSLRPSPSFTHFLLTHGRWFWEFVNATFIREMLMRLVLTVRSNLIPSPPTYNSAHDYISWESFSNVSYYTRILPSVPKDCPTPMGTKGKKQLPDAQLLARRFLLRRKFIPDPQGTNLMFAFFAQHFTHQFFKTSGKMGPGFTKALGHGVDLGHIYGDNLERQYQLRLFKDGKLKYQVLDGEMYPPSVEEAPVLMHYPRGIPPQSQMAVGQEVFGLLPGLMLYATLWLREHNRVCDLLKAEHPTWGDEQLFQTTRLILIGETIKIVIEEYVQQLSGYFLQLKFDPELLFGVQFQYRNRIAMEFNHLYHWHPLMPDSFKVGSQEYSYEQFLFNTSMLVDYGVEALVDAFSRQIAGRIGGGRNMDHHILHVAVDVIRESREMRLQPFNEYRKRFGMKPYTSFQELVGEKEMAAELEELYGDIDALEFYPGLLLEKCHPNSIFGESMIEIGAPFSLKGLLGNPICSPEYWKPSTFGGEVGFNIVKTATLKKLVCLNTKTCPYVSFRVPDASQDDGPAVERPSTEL
Method in brief: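 Intact OVCAR-3 cells treated 30 min with vehicle or compound across several concentrations, then given [1-¹⁴C]arachidonic acid for another 30 min. Medium aliquots were quenched, extracted, run on TLC and scanned for substrate remaining. IC50 taken from the concentration series.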

[4] = biological target: T3, Prostaglandin G/H synthase 1; test: Binding affinity to COX-1 in human OVCAR3 cells assessed as protein labeling pretreated with indomethacin for 30 mins followed by compound treatment for 30 mins and subsequent compound washout followed by cultured in serum media measured after 45 mins by fluorescence microscope based optical imaging analysis; type: cell-based; details: OVCAR-3
Method in brief: (§2)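 OVCAR-3 cells pretreated 30 min with vehicle or indomethacin, then exposed to probe 30 min, washed briefly and cultured 45 min in serum-containing medium. Intracellular fluorescence then imaged under a fluorescence microscope.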

[5] = biological target: T3, Prostaglandin G/H synthase 1; test: Binding affinity to COX-1 in human OVCAR3 cells assessed as protein labeling treated for 30 mins and subsequent compound washout followed by cultured in serum media measured after 45 mins by fluorescence microscope based optical imaging analysis; type: cell-based; details: OVCAR-3; method in brief: as §2
[6] = Drug uptake in NU-Fox1nu nude mouse xenografted with COX-1 expressing human OVCAR3 cells at 1 mg/kg, ip and measured before 2 hrs post-drug administration by IVIS spectrum in vivo fluorescence imaging analysis; type: ADME, organism-based
Method in brief: (§3)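 Female athymic nude mice carried subcutaneous OVCAR-3 xenografts on the left hind flank, grown to about 750–1000 mm³. Probe given i.p. at 1 mg/kg in DMSO. Mice lightly anesthetized and imaged on an IVIS system at 15 min, 30 min, 1, 2, 3 and 4 h post-injection.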

[7] = Drug uptake in NU-Fox1nu nude mouse xenografted with COX-1 expressing human OVCAR3 cells at 1 mg/kg, ip and measured after 3 to 4 hrs post-drug administration by IVIS spectrum in vivo fluorescence imaging analysis; type: ADME, organism-based; details: time 3-4 hrs; method in brief: as §3
[8] = Drug uptake in tumor of NU-Fox1nu nude mouse xenografted with COX-1 expressing human OVCAR3 cells at 1 mg/kg, ip by IVIS spectrum ex vivo fluorescence imaging analysis; type: ADME, organism-based, Neoplasm
Method in brief: (§4)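 OVCAR-3 xenograft-bearing female nude mice (tumors 750–1000 mm³) were dosed with probe at 1 mg/kg i.p. in DMSO. After in vivo imaging, tumor, muscle, kidney and liver were collected and imaged ex vivo.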

[9] = Drug uptake in kidney of NU-Fox1nu nude mouse xenografted with COX-1 expressing human OVCAR3 cells at 1 mg/kg, ip by IVIS spectrum ex vivo fluorescence imaging analysis; type: ADME, organism-based; method in brief: as §4
[10] = Drug uptake in liver of NU-Fox1nu nude mouse xenografted with COX-1 expressing human OVCAR3 cells at 1 mg/kg, ip by IVIS spectrum ex vivo fluorescence imaging analysis; type: ADME, organism-based; method in brief: as §4
[11] = Drug uptake in leg muscle of NU-Fox1nu nude mouse xenografted with COX-1 expressing human OVCAR3 cells at 1 mg/kg, ip by IVIS spectrum ex vivo fluorescence imaging analysis; type: ADME, organism-based; method in brief: as §4
[12] = Drug uptake in NU-Fox1nu nude mouse allografted with mouse ID8-NGL cells at 2 mg/kg, ip measured after 3 to 4 hrs post-drug administration by IVIS spectrum in vivo fluorescence imaging analysis; type: ADME, organism-based; details: time 3-4 hrs
Method in brief: (§5)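 Female athymic nude mice bearing ID8-NGL flank allografts (left hind flank, grown to 750–1000 mm³; n = 6). Probe given i.p. at 2 mg/kg in DMSO. Imaged under light anesthesia on an IVIS system 3 to 4 h post-injection.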

[13] = Drug uptake in tumor of NU-Fox1nu nude mouse allografted with mouse ID8-NGL cells at 2 mg/kg, ip measured after 3 to 4 hrs post-drug administration by IVIS spectrum in vivo fluorescence imaging analysis relative to control; type: ADME, organism-based, Neoplasm; details: time 3-4 hrs; method in brief: as §5
[14] = Drug uptake in tumor of NU-Fox1nu nude mouse allografted with mouse ID8-NGL cells at 2 mg/kg, ip treated with 10 mg/kg indomethacin 1hr prior to compound treatment followed by compound administration measured after 3 to 4 hrs post-drug administration by IVIS spectrum fluorescence imaging analysis; type: ADME, organism-based, Neoplasm; details: in vivo, time 3-4 hrs
Method in brief: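 ID8-NGL flank allografts (750–1000 mm³) in nude mice. Indomethacin 10 mg/kg i.p. in DMSO given 1 h before probe (2 mg/kg i.p. in DMSO). Tumors imaged 3 to 4 h after probe; region-of-interest light emission read at 3.5 h in relative fluorescence units.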

- pIC50 [1]: 7.03
- pIC50 [2]: < 6.00
- pIC50 [3]: 7.36
- Activity [4]: inactive
- Activity [5]: Active
- Drug uptake [6]: Not Active
- Drug uptake [7]: Active
- Drug uptake [8]: Active
- Drug uptake [9]: Active
- Drug uptake [10]: Active
- Drug uptake [11]: Active
- Drug uptake [12]: Active
- fold change (FC) [13]: 8
- Drug uptake [14]: Not Active
Structure (SMILES): COc1ccc(-n2nc(CCC(=O)NCCCCNC(=O)c3ccc(C4=c5cc6c7c(c5Oc5c4cc4c8c5CCCN8CCC4)CCC[N+]=7CCC6)c(C(=O)[O-])c3)cc2-c2ccc(C)cc2)cc1
